Assay outcomes from PubChem.
CYP2C19 act – increases human CYP2C19 enzyme activity. P33261. recombinant CYP2C19, luciferin-H EGE luminescence; hits give high values; 0 = fully inhibited enzyme, 1 = untreated enzyme. activation factor at 5 µM. 96,000 tested, under 10 active. AID 1025;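 active = activation factor of at least 2 at 5 µM in the primary screen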;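 note: 0 = wells with 2.5 mM tranylcypromine and 1 = vehicle-only wells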
CYP2C9 inh – blocks human cytochrome P450 2C9. P11712. AID 777. 96,000 compounds, 20% hits. CYP2C9 Supersomes, luciferin-H conversion, luminescence. inhibition, % at 5 µM;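 active = blocking of liver enzyme CYP2C9 beyond about 50% at 5 µM, limit read from the data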
Target sequence (P11712 whole entry, looked up): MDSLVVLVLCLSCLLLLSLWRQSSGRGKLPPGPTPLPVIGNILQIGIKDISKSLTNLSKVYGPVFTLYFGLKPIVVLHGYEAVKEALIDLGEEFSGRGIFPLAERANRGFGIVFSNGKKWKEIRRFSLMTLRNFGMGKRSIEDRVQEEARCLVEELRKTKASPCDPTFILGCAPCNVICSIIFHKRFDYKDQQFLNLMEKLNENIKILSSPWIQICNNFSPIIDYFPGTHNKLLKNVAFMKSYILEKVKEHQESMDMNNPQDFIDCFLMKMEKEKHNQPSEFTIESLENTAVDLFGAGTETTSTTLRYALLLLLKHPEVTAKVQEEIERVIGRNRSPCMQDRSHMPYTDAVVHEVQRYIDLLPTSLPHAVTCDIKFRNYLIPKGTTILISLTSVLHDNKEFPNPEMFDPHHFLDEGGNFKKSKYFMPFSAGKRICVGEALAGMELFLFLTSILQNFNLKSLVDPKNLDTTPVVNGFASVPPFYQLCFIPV
Rev-RRE block – HIV Rev-RRE protein-RNA interaction inhibition; inhibition, % at 8 µM; Rev peptide-RRE RNA binding, FRET; 97,000 compounds, 0.79% hits; AID 704; P05866;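 active = inhibition above the screen-wide mean plus 3 SD, cut at about 35% in these data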;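 note: 0% = median DMSO wells and 100% = median Neomycin B control wells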
Target sequence (P05866 whole entry, looked up): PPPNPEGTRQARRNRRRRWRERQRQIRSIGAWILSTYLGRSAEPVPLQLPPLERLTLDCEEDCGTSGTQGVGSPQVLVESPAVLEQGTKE
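Test system – labelled RRE RNA duplex and labelled Rev peptide · Signal – fluorescein-to-Cy5 FRET, 480 nm excitation · Evaluation – % inhibition of FRET ratio versus controls · Benchmarks – DMSO low control, neomycin B high control · Incubation – 5 min RNA-compound premix plus 15 min binding step, 25 °C · Medium – HEPES pH 7.5 salt buffer with EDTA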
CYP2C19 inh – human CYP2C19 inhibition; P33261; CYP2C19 Supersomes, luciferin-H EGE luminescence, 30 min; inhibition, % at 5 µM; 96,000 compounds, 21% hits; AID 778;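 active = CYP2C19 inhibition above a set limit at 5 µM in the primary screen, cut at about 50% in these data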;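 note: plate controls were negative control wells for no effect and 2.5 mM tranylcypromine positive control for full effect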
Cav32 inh – human Cav3.2 channel inhibition, primary screen; AID 449739; B-score at 10 µM; 100,000 compounds, 4% hits; O95180; Cav3.2-expressing cells, Fluo-4 calcium fluorescence FDSS; hits give low values;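 active = single-dose well whose peak fluorescence ratio is a statistical outlier from its plate by either plate-standardised score or position-corrected B-score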
CYP2C9 act – activators of human CYP2C9. 96,000 compounds, 1.4% hits. AID 1024. activation factor at 5 µM. recombinant CYP2C9, luciferin-H conversion, luminescence; hits give high values; factor 1 = untreated enzyme, 0 = blocked. P11712;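 active = activation factor of 2 or more for CYP2C9 at a 5 µM dose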;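 note: 0 = sulfaphenazole-blocked wells and 1 = vehicle-only wells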
* = called active by the depositor; nt = no result shown; [ ] = dose if it differs, or a comment. An excerpt weighted towards active compounds, which were near 27% of everything screened.

SMILES	CYP2C19 act	CYP2C9 inh	Rev-RRE block	CYP2C19 inh	Cav32 inh	CYP2C9 act
CC(=O)Nc1ccc(S(=O)(=O)NC2=C(N3CCN(Cc4ccccc4)CC3)C(=O)c3ccccc3C2=O)cc1	0.2	80*	-1	76*	nt	0.2
Cn1c(SCC(=O)Nc2ccccc2F)nnc1-c1cc2ccccc2o1	0.8	17	-1	16	0.053	0.8
CCOCCCn1c(=S)[nH]c2cc3c(cc2c1=O)OCO3	0.3	48	nt	68*	nt	0.5
CCO/C=C/C(O)(CNC(=O)COc1ccccc1F)C(F)(F)F (stereo unspecified)	0.2	26	0	85*	0.61	0.7
CCn1c(SCC(=O)c2ccccc2)nnc1-c1ccoc1C	0	54*	-3	97*	0.79	0.5
COc1cc(/C=N/n2cnnc2)ccc1OCc1ccc(C)cc1	0.5	70*	9	49	0.026	0.3
COc1ccccc1N/C(N)=N/c1nc(CSc2ccc(C)cc2)cc(=O)[nH]1	0.4	61*	7	61*	-1.1	0.4
Cc1ccc(C)c(S(=O)(=O)NCc2ccc(C(=O)NCc3ccco3)cc2)c1	nt	nt	5	nt	-2.3	nt
CCOC(=O)C1CCN(Cc2cccc(OC)c2)CC1	0.2	3	2	77*	-1.4	1
O=C(Cn1cc(C(=O)c2cccs2)c2ccccc21)NCc1ccc2c(c1)OCO2	0.4	73*	5	64*	-3	0.3
Cc1cc(C)c2cc(CN(Cc3cccnc3)C(=O)c3ccc(F)cc3)c(Cl)nc2c1	0.5	46	-1	52*	-1.1	0.5
Cc1cccc(C2=N/C(=C\c3cccnc3)C(=O)O2)c1	0.9	-16	8	8	-0.6	1.2
Nc1nnc(SCCOc2ccc(Br)cc2)s1	0.2	19	6	82*	-2	0.8
Cc1ccc(-c2onc3ccc(C=O)cc23)cc1	0.7	25	10	25	1	0.8
CN1CCC23c4ccccc4NC1C21CCN(C)C3Nc2ccccc21	nt	nt	nt	nt	0.094	nt
CC(C)(C)c1ccc(-c2nc(C#N)c(NCc3ccncc3)o2)cc1	0.8	67*	11	25	-1.1	0.3
COCCN1C(=O)c2ccccc2C(C(=O)N2CCN(c3ccccn3)CC2)C1c1ccc(F)cc1 (stereo unspecified)	nt	nt	1	nt	0.58	nt
Cc1ccc(NCc2cccnc2)cc1	0.5	38	8	54*	0.46	0.6
C=CCNc1nc(-c2ccccc2)nc(-n2ccnc2)n1	0.7	46	8	35	-0.4	0.5
O=c1[nH]c(=S)[nH]nc1Cc1ccccc1	1	-5	3	-1	0.045	1
Cc1cccc(OCC(=O)NNC(=O)Nc2cccc(Cl)c2)c1C	1	-3	0	2	0.47	1
COc1ccc(OC)c(N(CC(=O)Nc2ccc3c(c2)OCO3)S(=O)(=O)c2ccccc2)c1	0	100*	10	98*	-2.4	0
CCC(C)[C@H](N)c1nnc(SCC(=O)Nc2cccc(Cl)c2)o1 (stereo partly specified)	0	50*	2	97*	0.74	0.5
CN1CCN(C(=O)C2=C[C@H](c3ccc4c(c3)OCO4)C[C@H](OCCCCO)O2)CC1	nt	nt	nt	nt	1.6	nt
COc1ccc(-c2nnc(SCc3nnc(-c4ccccc4)o3)n2-c2ccccc2)cc1	1.1	-2	4	-8	-1.1	1
SMILES	CYP2C19 act	CYP2C9 inh	Rev-RRE block	CYP2C19 inh	Cav32 inh	CYP2C9 act
CCOC(=O)Cn1c(=O)oc2cc(S(=O)(=O)N3CCN(c4ccccn4)CC3)ccc21	0.7	25	1	25	1.6	0.8
COc1ccc(C(=S)Nc2ccc(N(C)C)cc2)cc1	0.7	-20	7	30	0.61	1.2
COC(=O)C1=C(C)N(Cc2ccc(OC)c(OC)c2)C(=O)C1	0.8	-3	0	20	0.57	1
Cc1ccc(S(=O)(=O)N2CCC[C@H]2C(=O)OC(C)C(=O)Nc2ncc(Cl)cc2Cl)cc1 (stereo partly specified)	0.3	-23	10	71*	0.045	1.2
O=C(O)COc1ccc(/C=N/NC(=O)C2CCCN2S(=O)(=O)c2ccc(Cl)cc2)cc1 (stereo unspecified)	0.8	9	2	16	0.43	0.9
Cc1ccc(C)c(N2CC(=O)N(c3cc(C)ccc3C)CC2=O)c1	1.1	-14	9	-11	0.74	1.1
COc1ccc(-c2nnc(SCC(=O)NC(C)c3ccccc3)o2)cc1OC (stereo unspecified)	0.4	-10	11	62*	-0.44	1.1
Cc1cc(C)cc(Oc2ccc(C(F)(F)F)cc2C#N)c1	0.4	52*	25	58*	-0.14	0.5
CN1C(C(=O)NCc2ccc(OC(F)(F)F)cc2)CC2Cn3c(nc4cc5ccccc5cc43)C21 (stereo unspecified)	nt	nt	nt	nt	-0.88	nt
CCN(CCCNC(=O)CN(C)S(=O)(=O)c1cccc2nsnc12)c1ccccc1	0.6	74*	4	37	nt	0.3
CC(/C=N\Nc1nnc2c(n1)[nH]c1c(C)cccc12)=C\c1ccco1	1.1	-3	-5	-6	-1.3	1
Cc1c(C(=O)OCC(=O)N2CC(=O)Nc3ccccc32)oc2ccccc12	1.2	3	6	-23	-0.94	1
COc1ccc(OC)c(C2SCCN2S(=O)(=O)c2cccc(C(F)(F)F)c2)c1 (stereo unspecified)	0.1	53*	4	91*	-2.7	0.5
O=C(Nc1ccccc1)Nc1ccc(S(=O)(=O)N2CCCCC2)cc1	1	22	10	-5	-2.5	0.8
CC(C)(C)n1nnnc1CN1CCC(NC(=O)NC2CCCCC2)CC1	1	2	2	2	0.92	1
COCCn1cc(C(=O)N2CCN(C)CC2)c2c3ccccc3n(C)c2c1=O	1	-1	9	0	1.1	1
O=C(CCN1Cc2ccccc2C1)c1ccc2c(c1)OCCO2	0.5	52*	7	48	1.2	0.5
Cc1cc(NS(=O)(=O)c2ccc(Br)s2)no1	nt	nt	3	nt	nt	nt
CCN(CC)c1ccc2cc(-c3nnc(-c4ccccc4)o3)c(=O)oc2c1	nt	nt	141*[fluorescence artefact?]	nt	-11*	nt
Cn1nc(C(=O)NCc2ccccc2)c2ccccc2c1=O	0.4	24	5	58*	1.4	0.8
